Screening data: PubChem, several laboratories
The list is not random: actives were taken first. Their share in the collection is about 2.6%.
PG9 binder = small molecules binding HIV-1 gp120 antibody PG9 | TR-FRET gp120-PG9 antibody binding | inhibition, % at 6.7 µM | 360,000 compounds, 0.43% hits | AID 624416; in the data active means inhibition above about 8.5%
NR2E3 ag-1 = agonists of human nuclear receptor NR2E3; Q9Y5X4; GST-NR2E3/biotin-RetCOR TR-FRET, 1536-well; inhibition of corepressor binding, % at 4.78 µM; 320,000 compounds, 0.12% hits; AID 2300;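 active means percent inhibition above the cutoff of mean plus 3 SD of all tested compounds, set per screening campaign, cut at about 20% in these data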
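Material: NR2E3–RetCOR corepressor complex / Incubation: Compound–protein incubation for 5 h at 4 °C / Dosing: compound at 4.8 µM, single dose / Detection: time-resolved FRET / Benchmarks: high control biotin, low control 0.6% DMSO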
NR2E3 ag-2 = human photoreceptor-specific nuclear receptor agonism; Q9Y5X4; CHO-S Gal4-NCOR/VP16-NR2E3 two-hybrid, luciferase; inhibition of corepressor binding, % at 3.98 µM; 360,000 compounds, 0.35% hits; AID 602229;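 active means inhibition above the mean of all tested compounds plus 3 SD, cut at about 70% in these data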;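 further: higher means lower luciferase signal from less NR2E3 corepressor binding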
rCAG binder = molecules binding r(CAG) RNA repeats; r(CAG) RNA repeat, TO-PRO-1 dye displacement fluorescence; inhibition, % at 3 µM; 370,000 compounds, 1.3% hits;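 active means inhibition above the plate cutoff, the mean of all test compounds on that plate plus 3 SD, cut at about 35% in these data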;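 further: higher means more dye released from RNA so lower well fluorescence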
Rev-erbA mod = Rev-erb alpha (human) modulation; P20393; Rev-erbα–FITC-DNA binding, fluorescence polarization, 90 min; activity, % at 10 µM; 370,000 compounds, 0.79% hits;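 active means activity above about 14%, limit read from the data; passing the limit was not always enough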
Target sequence (P20393 whole entry, looked up): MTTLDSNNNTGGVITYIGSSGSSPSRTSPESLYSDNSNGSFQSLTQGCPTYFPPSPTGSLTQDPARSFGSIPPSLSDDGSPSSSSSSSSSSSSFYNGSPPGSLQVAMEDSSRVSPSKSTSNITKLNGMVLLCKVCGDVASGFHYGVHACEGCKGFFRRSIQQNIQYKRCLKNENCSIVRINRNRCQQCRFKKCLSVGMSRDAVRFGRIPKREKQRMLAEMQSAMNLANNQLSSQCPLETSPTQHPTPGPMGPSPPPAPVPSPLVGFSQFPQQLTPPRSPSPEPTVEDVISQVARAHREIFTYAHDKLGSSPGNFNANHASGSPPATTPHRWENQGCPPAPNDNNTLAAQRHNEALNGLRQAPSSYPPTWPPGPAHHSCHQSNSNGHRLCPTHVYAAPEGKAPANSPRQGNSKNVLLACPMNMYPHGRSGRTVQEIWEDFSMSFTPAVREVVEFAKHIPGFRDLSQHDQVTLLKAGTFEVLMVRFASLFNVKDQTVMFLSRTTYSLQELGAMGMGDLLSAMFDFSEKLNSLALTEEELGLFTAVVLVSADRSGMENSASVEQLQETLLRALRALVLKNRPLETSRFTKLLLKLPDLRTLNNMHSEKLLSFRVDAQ
NR2E3 ag conf = confirmation of human NR2E3 agonists. CHO-S mammalian two-hybrid NR2E3-NCOR, luciferase luminescence. inhibition, % at 3.98 µM. shares compounds with NR2E3 ag-2. 2,300 compounds, 51% hits;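 active means average inhibition above a cutoff equal to the mean inhibition of all tested compounds plus one SD, cut at about 70% in these data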
VP16 counter = GAL4-VP16 reporter inhibition in NR2E3 agonist counterscreen. AID 624379. CHO-S GAL4-VP16 luciferase reporter, luminescence. shares compounds with NR2E3 ag-2. 2,300 compounds, 29% hits. inhibition, % at 3.98 µM;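 active means mean inhibition above a cutoff equal to the average over all tested compounds plus one standard deviation, cut at about 70% in these data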;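 further: luciferase from a UAS reporter driven by GAL4-VP16 transactivation; higher means less reporter light so more repression of VP16 activity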
Of the large screens only hits and unclear results are named; the others gave an inactive call (follow-up assays come after a bar, where shown).

COC(=O)[C@]12C[C@H](CC(=O)NCc3cccc(C(F)(F)F)c3)C(=O)N(Cc3ccco3)C1=C[C@H](C(C)(C)C)O[C@@H]2C	none (no result: PG9 binder, NR2E3 ag-1, NR2E3 ag-2)
O=C(NCc1ccco1)c1cccc(-c2ccc3nccn3c2)c1	none (no result: NR2E3 ag-1)
Cc1ccc(/C=C2\SC(=S)N(CCCC(=O)Nc3ccc(O)cc3)C2=O)cc1	NR2E3 ag-2 78 | NR2E3 ag conf inactive | VP16 counter inactive
Cc1cc(C(=O)NC2CCCc3c2cnn3-c2ccc(C)c(C)c2)no1 (stereo not given)	none
CO/N=C(/C(=O)N[C@H]1C(=O)N2C(C(=O)O)=C(CSc3nnnn3C)CSC12)c1csc(N)n1 (stereo not given in full)	none (no result: PG9 binder, NR2E3 ag-1, NR2E3 ag-2, rCAG binder)
CCOc1ccc(-c2nc(CSCC(=O)N3CCN(c4cccc(OC)c4)CC3)c(C)o2)cc1	none | NR2E3 ag conf 78 | VP16 counter inactive
CS(=O)(=O)N1CCc2cc(S(=O)(=O)Nc3ccc4c(c3)OCCO4)ccc21	none | NR2E3 ag conf inactive | VP16 counter inactive
O=C(CSc1cccc[n+]1[O-])c1cc2ccccc2o1	NR2E3 ag-2 78 (no result: PG9 binder, rCAG binder, Rev-erbA mod) | NR2E3 ag conf inactive | VP16 counter inactive
NC(=O)c1ccccc1OCC(=O)Nc1ccc2c(c1)OCCO2	none (no result: NR2E3 ag-1)
COC(=O)c1cc(C#N)c(NCc2ccccc2)nc1C	none
Cc1nc2cc(NCc3nc4ccccc4n3Cc3ccccc3)ccc2n1C	none | NR2E3 ag conf inactive | VP16 counter inactive
COc1ccc(C2/C(=C(/O)c3ccccc3)C(=O)C(=O)N2CCCN2CCOCC2)cc1 (stereo not given)	none
CC1CN(Cc2ccccc2)C(=S)N(c2ccccc2)C1=O (stereo not given)	none (no result: NR2E3 ag-1)
CC(C)(C)NCC(=Cc1ccccc1)C(=O)c1ccccc1	NR2E3 ag-2 87 (no result: NR2E3 ag-1) | NR2E3 ag conf 83 | VP16 counter inactive
CC1=Nc2ccccc2/C1=C\c1sc(Nc2ccc(C)cc2)nc1O	none
CC(=O)C1=CCC(c2ccc(Cl)cc2)N(S(=O)(=O)c2ccc(C)cc2)C1 (stereo not given)	none (no result: NR2E3 ag-1)
Nc1nc(=S)c2ncn(C3OC(CO)C(O)C3O)c2[nH]1 (stereo not given)	none | NR2E3 ag conf inactive | VP16 counter inactive
Cc1c(CCC(=O)NCC(=O)O)c(=O)oc2cc3occ(-c4ccccc4)c3cc12	none (no result: NR2E3 ag-1)
COc1ccc(S(=O)(=O)N2CCCCC2)cc1NC(=S)Nc1ccccc1	NR2E3 ag-2 91 | NR2E3 ag conf 86 | VP16 counter inactive
COc1cc(CN2C(=O)C(C)ON=C2c2ccccc2F)cc(OC)c1 (stereo not given)	none (no result: NR2E3 ag-1)
COC1=C(OC)C(=O)C(Sc2ccc3ccccc3c2)=CC1=O	NR2E3 ag-2 84 (no result: NR2E3 ag-1) | NR2E3 ag conf 94 | VP16 counter inactive
CC(O)CC(C(=O)NNc1ccccc1)C(=O)NNc1ccccc1 (stereo not given)	none | NR2E3 ag conf inactive | VP16 counter inactive
CC(C)(C)OC(=O)NCc1ccccc1/C=C/S(=O)(=O)NCc1ccccc1	none (no result: PG9 binder, NR2E3 ag-1, NR2E3 ag-2)
CC(Nc1ncnc2sccc12)c1ccccc1 (stereo not given)	NR2E3 ag-2 106 | NR2E3 ag conf 97 | VP16 counter 86
CCCN=C1N(C)C[C@@H]2[C@@H]3C(=O)N(Cc4ccccc4)C(=O)[C@@H]3[C@](Cc3ccccc3)(C(=O)OC)N12	none (no result: NR2E3 ag-1)
Cc1nn(CC(=O)NCCN2CCCCC2C)c(=O)c2cc(-c3ccccc3)nn12 (stereo not given)	none
CNc1ccc(C(=O)OCC(=O)NCc2ccc3c(c2)OCO3)cc1[N+](=O)[O-]	none
CSc1ccc(COC(=O)c2cc([N+](=O)[O-])ccc2N2CCOCC2)cc1	none | NR2E3 ag conf inactive | VP16 counter inactive
CC1Cc2ccccc2N1C(=S)NC(=O)c1ccc(Cl)cc1Cl (stereo not given)	NR2E3 ag-2 78 | NR2E3 ag conf inactive | VP16 counter inactive
O=C(CSCc1ccccc1)Nc1ccccc1C(=O)Nc1ccc(C(=O)O)cc1	none
Nc1ncn([C@@H]2O[C@H](CO)[C@@H](O)[C@H]2O)c(=O)n1	none | NR2E3 ag conf inactive | VP16 counter inactive
Cc1ccc(-n2c(SCc3c(Cl)cccc3Cl)nnc2-c2ccco2)cc1	none (no result: PG9 binder, NR2E3 ag-1, NR2E3 ag-2)
COC(=O)c1ccc(/C=C2/SC(=S)N(CCCC(=O)Nc3ccc(O)cc3)C2=O)cc1	none
Nc1[nH]c(C(=O)c2ccccc2)c(-c2cccc3ccccc23)c1C(=O)c1cccs1	none (no result: NR2E3 ag-1, NR2E3 ag-2)
COc1ccc(-n2cnnc2SCC(=O)Nc2cc(C(C)(C)C)nn2-c2ccccc2)cc1	none | NR2E3 ag conf inactive | VP16 counter inactive
N#Cc1cc2c(nc1SCc1ccncc1)CCC2	none
O=C(c1ccccc1)c1ccc(Cn2cc(-c3ccccc3)nn2)cc1	none | NR2E3 ag conf 84 | VP16 counter inactive
Cc1ccc(S(=O)(=O)NCc2ccccc2)cc1C(=O)NCc1ccncc1	none (no result: NR2E3 ag-1)
CCOC(=O)/C(N=Nc1sc(C(=O)OCC)c(C)c1C(=O)OCC)=C(\C)O	none (no result: PG9 binder, NR2E3 ag-2, rCAG binder, Rev-erbA mod)
O=C(NCC1CCN(C(=O)C(=O)c2cccs2)CC1)c1ccc2c(c1)OCO2	none (no result: NR2E3 ag-1, NR2E3 ag-2)
COc1ccc(CNS(=O)(=O)c2ccccc2Br)c(OC)c1	none (no result: NR2E3 ag-1, NR2E3 ag-2)
Cc1cc(C(=O)NC2CCCc3c2cnn3-c2cccc(C)c2C)n(C)n1 (stereo not given)	NR2E3 ag-2 110 | NR2E3 ag conf 98 | VP16 counter 91
C[n+]1ccc2[nH]c3ccccc3c2c1	none (no result: NR2E3 ag-1)
O=C(CC[C@H]1O[C@@H](n2ccc(=O)[nH]c2=O)[C@H](O)[C@@H]1O)NCC(c1ccccc1)c1ccccc1	none (no result: NR2E3 ag-1)
Cc1ccc2nc(-c3ccc(Cl)cc3)c(Cc3cccc(F)c3)n2c1	none (no result: NR2E3 ag-1, NR2E3 ag-2)
CSc1nc(N)nc2c1ncn2CC(=O)N1CCN(Cc2c(C)cc(C)cc2C)CC1	NR2E3 ag-2 80 (no result: NR2E3 ag-1) | NR2E3 ag conf inactive | VP16 counter inactive
CC(=Nc1ccccc1)C1=C(O)C(CC(C)C)NC1=O (stereo not given)	none (no result: NR2E3 ag-1)
Cc1ccc(-c2nc(CSCC(=O)N3CCN(c4ccccn4)CC3)c(C)o2)cc1	NR2E3 ag-2 83 | NR2E3 ag conf 87 | VP16 counter 76
CCOC(=O)N1CCN(c2ncnc3c2[nH]c2ccc(F)cc23)CC1	NR2E3 ag-2 80 | NR2E3 ag conf 95 | VP16 counter 73
CCCCCCCN1C(Nc2ccccc2)=NC[C@@H]1CC(C)C	none
O=C(Nc1ccc(O)c2c(=O)cc(-c3ccccc3Cl)oc12)c1ccccc1Cl	none
CN(c1ccccc1)c1ncccn1	none
CCCCOc1ccc(CONS(=O)(=O)c2ccc(NC(C)=O)cc2)cc1Cl	none | NR2E3 ag conf 81 | VP16 counter inactive
COc1cccc(-c2nc(CSCC(=O)N3CCc4ccccc43)c(C)o2)c1	none
COc1cnc(-c2ccccn2)nc1Oc1ccccc1	none | NR2E3 ag conf inactive | VP16 counter inactive
CCC(=O)N1CCc2cc(S(=O)(=O)Nc3ccc4c(c3)OCCO4)ccc21	none | NR2E3 ag conf 89 | VP16 counter 78
O=C(Cc1cccc(NC(=O)C2CCN(S(=O)(=O)c3cccc([N+](=O)[O-])c3)CC2)c1)Nc1cccc(C(=O)N2CCOCC2)c1	none (no result: NR2E3 ag-1)
Cc1ccccc1CC(=O)N1CCN(S(=O)(=O)c2ccc(Cl)s2)CC1	none (no result: NR2E3 ag-1)
